Results: ChEMBL document CHEMBL1126662, “Synthesis and use of the n-bromododecane-1,12-diols as conformational probes for general anesthetic target sites” (J Med Chem, 1993)
pEC50, pKi: −log10 of the molar value. Values after ≈ are worked out from the molar mass of the structure shown.

Legend:
[1] = Aqueous solubility in 25 mM N-glycyl-glycine and 10 mM MgSO4 (pH 7.8); format: physicochemical; conditions: 25 mM N-glycyl-glycine and 10 mM MgSO4 buffer, read-out: S
Outline: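 Diol solubility measured at 25 ± 1 °C in pH 7.8 buffer (25 mM N-glycylglycine, 10 mM MgSO4), a modified Curry method; dissolved diol quantified by inhibition of firefly luciferase. Values mean ± SE.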

[2] = Headecane/water partition coefficient expressed as the equilibrium ratio of the molar concentration in n-hexadecane to that in the buffer; format: physicochemical
Outline: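 Molar partition between n-hexadecane and pH 7.8 glycylglycine/MgSO4 buffer at 25 ± 1 °C; aqueous diol measured by luciferase method; at least five independent determinations per diol; mean ± SE.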

[3] = Concentration which inhibits luciferase activity by 50% when the luciferon concentration is at its Km; set-up: species or system Lampyridae
Outline: (§1)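 Luciferase purified from Photinus pyralis lanterns by affinity chromatography; light-emission assay at 25 ± 1 °C with 2 mM ATP, competitive versus luciferin. Diols added in ethanol (final 23 mM, also in controls). Triplicate activities at ~5 diol levels each paired with control; Ki by weighted least squares from ~15 estimates; EC50 = 2Ki at luciferin Km.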

[4] = Inhibition constant for firefly luciferase was evaluated; set-up: species or system Lampyridae; outline: as §1
[5] = Concentration which anesthetizes 50% of a population of Rana temporaria tadpoles at 20 degrees Centigrade; format: functional, frog
Outline: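 Rana temporaria tadpoles (20–25 mm) at 20 ± 1 °C, six per beaker in 7–10 beakers of tap water with graded diol. Endpoint: no reflex to gentle glass-rod tap on side or snout, tested every 15 min up to 2 h; Waud dose–response analysis. Convulsing tadpoles excluded.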

Row | SMILES | solubility [1] [µM] | Khd [2] | pEC50 [3] | pKi [4] | pEC50 [5]
1 | OCCCCCCCCCCC(Br)CO (stereo not given) | 725 (≈ 204 µg/mL) | 13 | 6.06 | 6.36 | 4.47
2 | OCCCCCCCCCCCCO | 95 (≈ 19.2 µg/mL) | 4.7 | 5.81 | 6.11 | 4.41
3 | OCCCCCCCCCC(Br)CCO (stereo not given) | 800 (≈ 225 µg/mL) | 3.1 | 5.76 | 6.06 | 4.25
4 | OCCCCCCC(Br)CCCCCO (stereo not given) | 2260 (≈ 636 µg/mL) | 0.32 | 4.53 | 4.84 | 4.01
5 | OCCCCCCCC(Br)CCCCO (stereo not given) | 2340 (≈ 658 µg/mL) | 0.9 | 5.13 | 5.43 | 4.54
